Experimental data reported in ChEMBL document CHEMBL1142258, “Discovery of a series of aminopiperidines as novel iNOS inhibitors” (Bioorg Med Chem Lett, 2008).

Tests used:
[1] = target: T1, Nitric oxide synthase, inducible (Homo sapiens, UniProt P35228); assay: Inhibition of human iNOS expressed in human DLD1 cells after 1 hr; assay type: cell-based, DLD-1
In short: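 Human iNOS endogenously expressed in DLD-1 cells, eight compound concentrations. Incubated 1 h at 37 °C in 50 mM Hepes with 10 nM [3H]arginine, [14C]citrulline internal standard, β-NADP+, G6P, MgCl2, G6P dehydrogenase, FAD, FMN and BH4. [3H]citrulline was separated on cation-exchange resin and counted; AMT defined background.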

[2] = target: T1, Nitric oxide synthase, inducible; assay: Inhibition of cytokine-induced iNOS activity in human DLD1 cells after 24 hrs; assay type: cell-based, DLD-1
In short: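 DLD-1 cells were seeded 3 days ahead, then given fresh medium with 20 ng/mL IFNγ, 4 ng/mL TNFα, 2 ng/mL IL1β and 1 mM L-arginine. Compound titrations in 50 mM Hepes pH 7.4 were added at eight concentrations for 24 h at 37 °C, 5% CO2. Nitrite was read with Griess reagent at 540 nm.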

Nitric oxide synthase 1 [3] = target: T2, Nitric oxide synthase 1 (Homo sapiens, UniProt P29475); assay: Inhibition of human nNOS expressed in insect SF9 cells after 1 hr
T2 sequence (P29475 whole entry): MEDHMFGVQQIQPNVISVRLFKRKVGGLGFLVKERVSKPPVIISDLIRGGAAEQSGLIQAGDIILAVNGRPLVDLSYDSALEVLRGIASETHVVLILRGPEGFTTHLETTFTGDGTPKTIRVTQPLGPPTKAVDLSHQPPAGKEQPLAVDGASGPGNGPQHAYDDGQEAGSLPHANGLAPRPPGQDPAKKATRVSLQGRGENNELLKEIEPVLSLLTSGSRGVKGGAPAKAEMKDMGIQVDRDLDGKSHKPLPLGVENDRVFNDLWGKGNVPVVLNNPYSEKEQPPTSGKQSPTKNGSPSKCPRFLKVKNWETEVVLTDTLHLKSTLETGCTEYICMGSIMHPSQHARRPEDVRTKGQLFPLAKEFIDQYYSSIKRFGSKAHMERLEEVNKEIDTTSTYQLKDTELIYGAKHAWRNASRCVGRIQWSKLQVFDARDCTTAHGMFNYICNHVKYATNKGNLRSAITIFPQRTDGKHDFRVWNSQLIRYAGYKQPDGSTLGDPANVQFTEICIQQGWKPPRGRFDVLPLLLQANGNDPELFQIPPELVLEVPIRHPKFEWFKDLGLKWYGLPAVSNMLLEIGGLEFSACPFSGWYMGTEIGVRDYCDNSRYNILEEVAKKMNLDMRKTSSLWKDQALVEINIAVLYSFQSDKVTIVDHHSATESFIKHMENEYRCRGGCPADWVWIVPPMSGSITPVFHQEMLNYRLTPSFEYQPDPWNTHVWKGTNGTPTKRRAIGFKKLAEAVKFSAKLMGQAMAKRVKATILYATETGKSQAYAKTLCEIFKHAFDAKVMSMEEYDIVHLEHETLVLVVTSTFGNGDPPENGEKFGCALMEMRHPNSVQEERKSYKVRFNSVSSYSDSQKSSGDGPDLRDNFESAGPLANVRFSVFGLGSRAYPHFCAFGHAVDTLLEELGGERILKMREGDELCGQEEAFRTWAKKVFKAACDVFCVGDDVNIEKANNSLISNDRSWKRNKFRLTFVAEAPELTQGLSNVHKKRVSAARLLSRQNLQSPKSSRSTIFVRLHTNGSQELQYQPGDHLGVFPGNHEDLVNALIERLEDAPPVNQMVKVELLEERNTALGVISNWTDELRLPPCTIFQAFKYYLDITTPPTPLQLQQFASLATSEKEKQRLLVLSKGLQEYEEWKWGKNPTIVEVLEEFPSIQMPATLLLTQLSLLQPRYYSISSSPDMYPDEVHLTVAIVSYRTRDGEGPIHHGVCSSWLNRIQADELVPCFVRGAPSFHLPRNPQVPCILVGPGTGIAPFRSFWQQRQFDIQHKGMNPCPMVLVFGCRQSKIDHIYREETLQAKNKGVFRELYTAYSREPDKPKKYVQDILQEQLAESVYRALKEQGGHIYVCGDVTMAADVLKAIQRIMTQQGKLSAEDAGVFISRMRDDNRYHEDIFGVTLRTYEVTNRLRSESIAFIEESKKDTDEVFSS

Nitric oxide synthase 3 = target: T3, Nitric oxide synthase 3 (Homo sapiens, UniProt P29474); assay: Inhibition of human eNOS expressed in insect SF9 cells after 1 hr
T3 sequence (P29474 whole entry): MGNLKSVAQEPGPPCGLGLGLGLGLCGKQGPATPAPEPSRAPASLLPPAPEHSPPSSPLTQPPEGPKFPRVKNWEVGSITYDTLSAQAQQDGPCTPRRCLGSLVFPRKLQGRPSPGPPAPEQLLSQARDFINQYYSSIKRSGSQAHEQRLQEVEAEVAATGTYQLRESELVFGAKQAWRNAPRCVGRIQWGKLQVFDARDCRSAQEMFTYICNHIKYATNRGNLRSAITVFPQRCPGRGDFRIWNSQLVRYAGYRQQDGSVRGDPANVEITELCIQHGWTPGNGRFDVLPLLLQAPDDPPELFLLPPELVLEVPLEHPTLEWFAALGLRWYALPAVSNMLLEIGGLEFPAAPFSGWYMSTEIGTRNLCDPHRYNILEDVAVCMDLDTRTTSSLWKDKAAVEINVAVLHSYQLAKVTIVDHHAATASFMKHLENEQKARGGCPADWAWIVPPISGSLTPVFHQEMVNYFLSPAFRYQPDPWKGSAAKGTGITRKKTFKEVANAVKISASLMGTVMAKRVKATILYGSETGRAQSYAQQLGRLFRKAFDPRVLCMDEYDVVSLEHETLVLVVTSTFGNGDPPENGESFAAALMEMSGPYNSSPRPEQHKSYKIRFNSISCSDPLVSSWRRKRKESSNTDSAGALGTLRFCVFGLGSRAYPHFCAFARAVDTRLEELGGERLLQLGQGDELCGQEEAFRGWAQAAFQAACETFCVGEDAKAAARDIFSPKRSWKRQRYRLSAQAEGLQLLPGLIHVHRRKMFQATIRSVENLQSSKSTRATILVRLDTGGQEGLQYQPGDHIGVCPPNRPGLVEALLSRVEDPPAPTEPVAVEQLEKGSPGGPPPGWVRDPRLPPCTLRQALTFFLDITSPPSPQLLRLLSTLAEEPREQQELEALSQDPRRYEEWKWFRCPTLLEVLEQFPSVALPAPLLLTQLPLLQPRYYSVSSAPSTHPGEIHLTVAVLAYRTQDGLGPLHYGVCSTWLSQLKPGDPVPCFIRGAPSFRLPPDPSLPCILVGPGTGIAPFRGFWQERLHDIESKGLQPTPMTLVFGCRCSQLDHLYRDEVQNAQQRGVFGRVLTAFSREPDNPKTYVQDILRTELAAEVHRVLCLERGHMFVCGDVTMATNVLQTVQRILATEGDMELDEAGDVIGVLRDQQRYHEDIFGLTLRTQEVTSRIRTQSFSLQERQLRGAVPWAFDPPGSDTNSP
In short: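 Human recombinant eNOS from SF9 cells, tested at eight concentrations. Conditions: 10 nM [3H]arginine with NADP+/G6P/G6PDH, MgCl2, FAD, FMN, BH4, plus 25 nM calmodulin, 0.5 mM CaCl2 and 3.5 mM glutathione, in 50 mM Hepes for 1 h at 37 °C. Citrulline was resin-separated and counted, with AMT background. IC50 from one-site fit, geometric mean of ≥3 runs.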

Homo sapiens = species on record: Homo sapiens; assay: Selectivity for human eNOS to human iNOS
In short: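 Ratio of eNOS IC50 to iNOS IC50, both from [3H]arginine→[3H]citrulline conversion. iNOS was endogenous to DLD-1 cells; eNOS was human recombinant expressed in SF9 cells. Each used 10 nM [3H]arginine with NADP+/G6P/FAD/FMN/BH4 cofactors in 50 mM Hepes for 1 h at 37 °C. The eNOS reaction also had calmodulin, CaCl2 and glutathione. Citrulline was separated by cation exchange and counted. IC50s came from eight concentrations, as geometric means of ≥3 runs.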

[4] = target: T1, Nitric oxide synthase, inducible; assay: Inhibition of cytokine-induced iNOS activity in human DLD1 cells at 10 uM after 24 hrs; assay type: cell-based; conditions: DLD-1
[5] = target: T4, Nitric oxide synthase 3 (Homo sapiens) (UniProt P29474); assay: Inhibition of human eNOS expressed in insect SF9 cells at 10 uM after 1 hr
T4 sequence (whole entry): T3 sequence (P29474 whole entry)

[6] = target: T1, Nitric oxide synthase, inducible; assay: Inhibition of human iNOS expressed in human DLD1 cells at 10 uM after 1 hr; assay type: cell-based; conditions: DLD-1
Nitric oxide synthase 1 [7] = target: T2, Nitric oxide synthase 1; assay: Inhibition of human nNOS expressed in insect SF9 cells at 10 uM after 1 hr
In short: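 Human recombinant nNOS expressed in SF9 cells, incubated with test compound, 10 nM [3H]arginine and [14C]citrulline (80–120 nM) internal standard in 50 mM Hepes for 1 h at 37 °C. Cofactors were β-NADP+, G6P, MgCl2, G6P dehydrogenase, FAD, FMN, BH4, 25 nM calmodulin, 0.5 mM CaCl2 and 3.5 mM glutathione. After MES stop and cation-exchange filtration, [3H]citrulline was counted; background came from 10 µM AMT.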

T1 sequence (P35228 whole entry): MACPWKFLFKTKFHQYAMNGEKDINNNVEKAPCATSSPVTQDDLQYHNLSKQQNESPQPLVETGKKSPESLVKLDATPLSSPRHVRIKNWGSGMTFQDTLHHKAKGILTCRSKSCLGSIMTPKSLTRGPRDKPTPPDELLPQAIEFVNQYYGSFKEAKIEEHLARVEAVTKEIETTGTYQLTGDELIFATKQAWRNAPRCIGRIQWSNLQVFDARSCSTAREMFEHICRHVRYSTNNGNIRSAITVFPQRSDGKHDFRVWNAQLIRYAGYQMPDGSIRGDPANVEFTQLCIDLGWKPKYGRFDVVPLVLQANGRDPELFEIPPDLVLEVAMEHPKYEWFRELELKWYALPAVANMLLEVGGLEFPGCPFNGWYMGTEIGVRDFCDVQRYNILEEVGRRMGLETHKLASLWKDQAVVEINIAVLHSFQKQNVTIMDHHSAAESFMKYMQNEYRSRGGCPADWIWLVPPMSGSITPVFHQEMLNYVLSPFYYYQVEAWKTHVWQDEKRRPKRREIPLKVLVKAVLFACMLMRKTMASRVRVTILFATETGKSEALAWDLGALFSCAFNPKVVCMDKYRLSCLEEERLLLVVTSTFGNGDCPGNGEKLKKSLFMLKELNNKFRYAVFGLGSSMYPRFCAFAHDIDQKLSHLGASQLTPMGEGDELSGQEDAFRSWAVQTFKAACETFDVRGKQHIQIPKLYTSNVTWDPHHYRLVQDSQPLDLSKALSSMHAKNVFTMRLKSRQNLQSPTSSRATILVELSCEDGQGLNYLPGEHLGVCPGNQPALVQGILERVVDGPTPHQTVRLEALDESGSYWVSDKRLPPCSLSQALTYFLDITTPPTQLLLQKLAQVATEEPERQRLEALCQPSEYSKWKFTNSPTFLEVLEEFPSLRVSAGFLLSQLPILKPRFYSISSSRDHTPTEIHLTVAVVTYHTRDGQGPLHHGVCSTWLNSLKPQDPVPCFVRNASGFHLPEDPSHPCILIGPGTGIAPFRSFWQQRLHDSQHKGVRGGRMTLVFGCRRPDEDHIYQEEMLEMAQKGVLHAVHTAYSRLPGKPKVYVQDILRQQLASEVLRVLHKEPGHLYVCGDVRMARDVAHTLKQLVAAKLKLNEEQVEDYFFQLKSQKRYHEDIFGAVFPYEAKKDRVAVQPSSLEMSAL

Compound | IC50 [1] [nM] | IC50 [2] [nM] | IC50 (Nitric oxide synthase 1 [3]) [nM] | IC50 (Nitric oxide synthase 3) [nM] | Ratio IC50 (Homo sapiens) | inhibition [4] [%] | inhibition [5] [%] | inhibition [6] [%] | inhibition (Nitric oxide synthase 1 [7]) [%]
N#Cc1ccc(Cl)cc1CN(CC1CC1)C1CCNCC1 | 160 | 1400 | 748 | 2100 | 13 | – | – | – | –
CN(Cc1cc(Cl)ccc1C#N)C1CCCNCC1 (stereo unspecified) | 660 | – | 1200 | 4400 | 7 | 31 | – | – | –
CN(Cc1cc(Cl)ccc1C#N)C1CCNCC1 | 330 | 5900 | 350 | 1100 | 3 | – | – | – | –
CC(C)CN(Cc1cc(Cl)ccc1C#N)C1CCNCC1 | 390 | 570 | 1900 | – | > 25 | – | 20 | – | –
CN1CCC(N(C)Cc2cc(Cl)ccc2Br)CC1 | 420 | – | 590 | 820 | 2 | 51 | – | – | –
CCN(Cc1cc(Cl)ccc1C#N)C1CCNCC1 | 100 | 580 | 360 | 1000 | 10 | – | – | – | –
CN1CCC(N(C)Cc2cc([N+](=O)[O-])ccc2Cl)CC1 | – | – | – | – | – | < 15 | – | < 15 | –
CC(C)CN(Cc1cc(Cl)ccc1C#N)[C@H]1CCCN(C)C1 | 720 | 320 | 6500 | – | > 50 | – | 0 | – | –
N#Cc1ccc(C(=O)N2CCC3(CC2)N=C(N)c2c(F)ccc(F)c2N3)cn1 | – | – | – | – | – | – | < 15 | – | –
CCCN(Cc1cc(Cl)ccc1C#N)C1CCNCC1 | 130 | 280 | 140 | 1700 | 13 | – | – | – | –
CCN1CCC(N(C)Cc2cc(Cl)ccc2C#N)CC1 | 370 | 4500 | 370 | 450 | 1 | – | – | – | –
N#Cc1ccc(Cl)cc1CN(C1CCCC1)C1CCNCC1 | 1500 | 6700 | – | – | > 7 | – | 1 | – | 24
CN1CCC(N(C)Cc2ccccc2)CC1 | – | – | – | – | – | < 15 | – | < 15 | –
N#Cc1ccc(Cl)cc1CN(c1ccccc1)C1CCNCC1 | 660 | 8000 | – | – | > 15 | – | 0 | – | 33
CN1CCC(N(C)Cc2cc(Cl)ccc2C#N)CC1 | 290 | 3700 | 540 | 770 | 3 | – | – | – | –
CC(C)CN(Cc1cc(Cl)ccc1C#N)[C@H]1CCCNC1 | 330 | 570 | 5300 | – | > 25 | – | 0 | – | –
CN1CCC(N(C)Cc2ccccc2[N+](=O)[O-])CC1 | – | – | – | – | – | < 15 | – | < 15 | –
CC(C)CN(Cc1cc(Cl)ccc1C#N)C1CCCNC1 (stereo unspecified) | 290 | 1200 | 2500 | – | > 15 | – | 15 | – | –

Compound | IC50 [1] [nM] | IC50 [2] [nM] | IC50 (Nitric oxide synthase 1 [3]) [nM] | IC50 (Nitric oxide synthase 3) [nM] | Ratio IC50 (Homo sapiens) | inhibition [4] [%] | inhibition [5] [%] | inhibition [6] [%] | inhibition (Nitric oxide synthase 1 [7]) [%]
CC(=N)NCCCC[C@H](N)C(=O)O [L-NIL] | 280 | 31000 | 6000 | 2500 | 9 | – | – | – | –
CN1CCC(N(C)Cc2cc(Cl)ccc2C(F)(F)F)CC1 | 700 | – | 780 | 1400 | 2 | 48 | – | – | –
CC(=N)NCCSCC[C@H](N)C(=O)O [GW-274150] | 220 | – | 8400 | – | > 45 | 26 | < 15 | – | –
CCCN1CCC(N(C)Cc2cc(Cl)ccc2C#N)CC1 | 670 | 4400 | 810 | 1100 | 2 | – | – | – | –
CN(Cc1cc(Cl)ccc1C#N)C1CCN(CC2CC2)CC1 | 250 | 3500 | 530 | 860 | 3 | – | – | – | –
COc1ccc(C#N)c(CN(C)C2CCN(C)CC2)c1 | 5100 | – | – | – | – | < 15 | – | – | –
CN(Cc1cc(Cl)ccc1C#N)C1CCN(CCc2ccccc2)CC1 | 300 | 3300 | 150 | 220 | 1 | – | – | – | –
CC(C)CN(Cc1cc(Cl)ccc1C#N)[C@@H]1CCCNC1 | 260 | 1500 | 1200 | – | > 25 | – | 23 | – | –
CN(Cc1cc(Cl)ccc1C#N)C1CCN(Cc2ccccc2)CC1 | 270 | 3500 | 1800 | 4300 | 16 | – | – | – | –
CC(C)CN(Cc1cc(Cl)ccc1C#N)[C@@H]1CCCN(C)C1 | 470 | 660 | 4900 | – | > 15 | – | 0 | – | –
CCCCN1CCC(N(C)Cc2cc(Cl)ccc2C#N)CC1 | 340 | 3800 | 420 | 680 | 2 | – | – | – | –
CC(C)CN1CCC(N(C)Cc2cc(Cl)ccc2C#N)CC1 | 400 | 3200 | 600 | 540 | 1 | – | – | – | –
CN1CCC(N(C)Cc2cc(Cl)ccc2[N+](=O)[O-])CC1 | 90 | 1100 | 80 | 180 | 2 | – | – | – | –
CN(Cc1cc(Cl)ccc1C#N)C1CCCNC1 (stereo unspecified) | 180 | 4400 | 190 | 983 | 5 | – | – | – | –
CC(C)N(Cc1cc(Cl)ccc1C#N)C1CCNCC1 | 32 | 380 | 190 | 570 | 18 | – | – | – | –
CN(Cc1cc(Cl)ccc1C#N)C1CCNC1 (stereo unspecified) | 1200 | – | 1200 | 4000 | 3 | 33 | – | – | –
CCCCN(Cc1cc(Cl)ccc1C#N)C1CCNCC1 | 570 | 5000 | – | – | – | – | – | – | –
CN1CCC(N(C)Cc2cc(Br)ccc2C#N)CC1 | 210 | 3700 | 530 | 810 | 4 | – | – | – | –
